From ChEMBL document CHEMBL1671679, “Lack of pharmacokinetic interaction between amdoxovir and reduced- and standard-dose zidovudine in HIV-1-infected individuals” (Antimicrob Agents Chemother, 2010)

Assays:
[1] = test system: Homo sapiens; experiment: (§1) Ratio of AUC (0 to 12 hrs) in HIV-1 infected patient assessed as beta-D-dioxolane guanosine level at 500 mg, po bid on day 10 coadministered with 300 mg, po bid zidovudine to AUC (0 to 12 hrs) in HIV-1 infected patient assessed as beta-D-dioxolane guanosine level at 500 mg, po bid on day 1 coadministered with 300 mg, po bid zidovudine; type: ADME, organism-based; conditions: in vivo
Outline: (§2)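 Untreated Hispanic HIV-1-infected adults (viral load ≥5,000 copies/ml, CD4 ≥200 cells/mm3). Blood was drawn into DCF-containing EDTA tubes on day 1 (0–12 h) and on day 10 (0–48 h post last dose), then stored at −80°C. Plasma was methanol-extracted with an internal standard and run by LC-MS/MS (2–3,000 ng/ml AMDX/DXG; 2–5,000 ng/ml ZDV). Noncompartmental analysis assumed extravascular input; τ = 12 h; geometric means reported; accumulation was taken as AUCτ day 10/day 1.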

[2] = test system: Homo sapiens; experiment: Half life in HIV-1 infected patient assessed as beta-D-dioxolane guanosine level at 500 mg, po bid on day 10 coadministered with 300 mg, po bid zidovudine by LC-MS/MS analysis; type: ADME, organism-based; conditions: in vivo; outline: as §2
[3] = test system: Homo sapiens; experiment: Cmax in HIV-1 infected patient assessed as beta-D-dioxolane guanosine level at 500 mg, po bid on day 1 by LC-MS/MS analysis; type: ADME, organism-based; parameters: dose 500 mg, route oral; conditions: in vivo; outline: as §2
[4] = test system: Homo sapiens; experiment: Ratio of AUC (0 to 12 hrs) in HIV-1 infected patient assessed as beta-D-dioxolane guanosine level at 500 mg, po bid on day 10 to AUC (0 to 12 hrs) in HIV-1 infected patient assessed as beta-D-dioxolane guanosine level at 500 mg, po bid on day 1; type: ADME, organism-based; conditions: in vivo; outline: as §2
[5] = test system: Homo sapiens; experiment: Apparent oral clearance in HIV-1 infected patient assessed as beta-D-dioxolane guanosine level at 500 mg, po bid on day 10 coadministered with 200 mg, po bid zidovudine by LC-MS/MS analysis; type: ADME, organism-based; conditions: in vivo; outline: as §2
[6] = test system: Homo sapiens; experiment: Tmax in HIV-1 infected patient assessed as beta-D-dioxolane guanosine level at 500 mg, po bid on day 10 coadministered with 300 mg, po bid zidovudine by LC-MS/MS analysis; type: ADME, organism-based; conditions: in vivo
Outline: (§3)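 Treatment-naive Hispanic HIV-1-infected adults (≥5,000 RNA copies/ml, CD4 ≥200 cells/mm3). Blood drawn after first dose on day 1 (0–12 h) and after last dose on day 10 (0–48 h) into DCF-containing EDTA tubes to block ex vivo deamination, centrifuged, plasma stored −80°C. Methanol extraction with internal standard, LC-MS/MS (linear 2–3,000 ng ml−1 for AMDX and DXG). Noncompartmental analysis assuming extravascular input; geometric means reported.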

[7] = test system: Homo sapiens; experiment: as §1, with “200” for “300”; type: ADME, organism-based; conditions: in vivo; outline: as §2
[8] = test system: Homo sapiens; experiment: AUC (0 to 12 hrs) in HIV-1 infected patient assessed as beta-D-dioxolane guanosine level at 500 mg, po bid on day 10 coadministered with 300 mg, po bid zidovudine by LC-MS/MS analysis; type: ADME, organism-based, Plasma; parameters: time < 12 hr, dose 500 mg, route oral; conditions: in vivo; outline: as §2
[9] = test system: Homo sapiens; experiment: Tmax in HIV-1 infected patient assessed as beta-D-dioxolane guanosine level at 500 mg, po bid on day 10 by LC-MS/MS analysis; type: ADME, organism-based; conditions: in vivo; outline: as §3
[10] = test system: Homo sapiens; experiment: Half life in HIV-1 infected patient assessed as beta-D-dioxolane guanosine level at 500 mg, po bid on day 10 by LC-MS/MS analysis; type: ADME, organism-based; conditions: in vivo; outline: as §2
[11] = test system: Homo sapiens; experiment: Cmax in HIV-1 infected patient assessed as beta-D-dioxolane guanosine level at 500 mg, po bid on day 10 by LC-MS/MS analysis; type: ADME, organism-based; parameters: dose 500 mg, route oral; conditions: in vivo; outline: as §2
[12] = test system: Homo sapiens; experiment: Cmax in HIV-1 infected patient assessed as beta-D-dioxolane guanosine level at 500 mg, po bid on day 10 coadministered with 300 mg, po bid zidovudine by LC-MS/MS analysis; type: ADME, organism-based; parameters: dose 500 mg, route oral; conditions: in vivo; outline: as §2
[13] = test system: Homo sapiens; experiment: AUC (0 to 12 hrs) in HIV-1 infected patient assessed as beta-D-dioxolane guanosine level at 500 mg, po bid on day 10 coadministered with 200 mg, po bid zidovudine by LC-MS/MS analysis; type: ADME, organism-based, Plasma; parameters: time < 12 hr, dose 500 mg, route oral; conditions: in vivo; outline: as §2
[14] = test system: Homo sapiens; experiment: Tmax in HIV-1 infected patient assessed as beta-D-dioxolane guanosine level at 500 mg, po bid on day 10 coadministered with 200 mg, po bid zidovudine by LC-MS/MS analysis; type: ADME, organism-based; conditions: in vivo; outline: as §3
[15] = test system: Homo sapiens; experiment: Half life in HIV-1 infected patient assessed as beta-D-dioxolane guanosine level at 500 mg, po bid on day 1 by LC-MS/MS analysis; type: ADME, organism-based; conditions: in vivo; outline: as §2
[16] = test system: Homo sapiens; experiment: Cmax in HIV-1 infected patient assessed as beta-D-dioxolane guanosine level at 500 mg, po bid on day 10 coadministered with 200 mg, po bid zidovudine by LC-MS/MS analysis; type: ADME, organism-based; parameters: dose 500 mg, route oral; conditions: in vivo; outline: as §2
[17] = Drug level in HIV-1 infected patient urine assessed as beta-D-dioxolane guanosine level at 500 mg, po bid on day 10 coadministered with 200 mg, po bid zidovudine by LC-MS/MS analysis; type: ADME, organism-based; conditions: human, in vivo
Outline: (§4)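 At steady state (day 10), urine collected over one 12-h dose interval was analyzed by LC-MS/MS for AMDX, DXG, ZDV and ZDV-5′-O-glucuronide. Samples were diluted 100-fold, and the assay was linear from 1 to 500 μg/ml. Results are expressed as percentage of the dose recovered as each analyte (geometric means). Subjects were untreated HIV-1-infected adults.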

[18] = test system: Homo sapiens; experiment: Apparent oral clearance in HIV-1 infected patient assessed as beta-D-dioxolane guanosine level at 500 mg, po bid on day 10 coadministered with 300 mg, po bid zidovudine by LC-MS/MS analysis; type: ADME, organism-based; conditions: in vivo; outline: as §2
[19] = test system: Homo sapiens; experiment: Half life in HIV-1 infected patient assessed as beta-D-dioxolane guanosine level at 500 mg, po bid on day 10 coadministered with 200 mg, po bid zidovudine by LC-MS/MS analysis; type: ADME, organism-based; conditions: in vivo; outline: as §2
[20] = test system: Homo sapiens; experiment: Apparent oral clearance in HIV-1 infected patient assessed as beta-D-dioxolane guanosine level at 500 mg, po bid on day 10 by LC-MS/MS analysis; type: ADME, organism-based; conditions: in vivo; outline: as §2
[21] = Drug level in HIV-1 infected patient urine assessed as beta-D-dioxolane guanosine level at 500 mg, po bid on day 10 by LC-MS/MS analysis; type: ADME, organism-based; conditions: human, in vivo; outline: as §4
[22] = test system: Homo sapiens; experiment: AUC (0 to 12 hrs) in HIV-1 infected patient assessed as beta-D-dioxolane guanosine level at 500 mg, po bid on day 10 by LC-MS/MS analysis; type: ADME, organism-based, Plasma; parameters: dose 500 mg, time < 12 hr, route oral; conditions: in vivo; outline: as §2
[23] = Drug level in HIV-1 infected patient urine assessed as beta-D-dioxolane guanosine level at 500 mg, po bid on day 10 coadministered with 300 mg, po bid zidovudine by LC-MS/MS analysis; type: ADME, organism-based; conditions: human, in vivo; outline: as §4

Ratio AUC [1]: 1.19
t1/2 [2]: 14.8 h
Cmax [3]: 1272 ng/mL
Ratio AUC [4]: 1.18
CL/F [5]: 15.8 mL/min/kg
Tmax [6]: 1.8 h
Ratio AUC [7]: 0.91
AUC [8]: 7658 ng·h/mL
Tmax [9]: 1.3 h
t1/2 [10]: 17.6 h
Cmax [11]: 1545 ng/mL
Cmax [12]: 1908 ng/mL
AUC [13]: 6225 ng·h/mL
Tmax [14]: 1.5 h
t1/2 [15]: 2.5 h
Cmax [16]: 1315 ng/mL
Drug uptake [17]: 26.2%
CL/F [18]: 15.2 mL/min/kg
t1/2 [19]: 14.7 h
CL/F [20]: 14.7 mL/min/kg
Drug uptake [21]: 25.3%
AUC [22]: 6834 ng·h/mL
Drug uptake [23]: 27.7%
SMILES: Nc1nc2c(ncn2[C@H]2CO[C@@H](CO)O2)c(=O)[nH]1
